Ecoli rRNA inh: reduced GFP signal of wild-type E. coli, primary screen, bacterial rRNA inhibitor project, GFP/RFP fluorescence, OD600, single point; E. coli WT GFP vs humanized-ribosome RFP mutants, 24 h; stronger effect = lower value; DMSO median 0, no signal -100; AID 720706, 2013; actives 1.6% (n = 350,000); GFP signal change (wild-type ribosome), % (concentration not given with the values);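 active = significant combined selectivity score with lowered wild-type GFP, culture density cut under 30%, mutant RFP and density less affected; inactive = any of these conditions unmet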
ERAP1 HTS inh: human ERAP1 aminopeptidase inhibitors, primary screen, biochemical, single point, plate reader; Endoplasmic reticulum aminopeptidase 1 (Homo sapiens), Q9NZ08; recombinant ERAP1, Leu-AMC fluorescence, 60 min; inhibition, % at 10.7 µM; actives 0.15% (n = 340,000);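 active = mean replicate inhibition of at least 30%, or all replicates individually reaching that 30% level; inactive = mean below 30% and not every replicate reaching it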;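 note: 0% = neutral control wells and 100% = L-leucinethiol positive control wells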
S100A4 MyoIIA: inhibitors of S100A4-myosin IIA peptide binding, primary screen, biochemical, fluorescence polarization, TAMRA-MyoIIA peptide; Protein S100-A4 (Homo sapiens), P26447; inhibition, % at 10.7 µM; actives 0.14% (n = 360,000); AID 652163, 2013;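 active = mean inhibition of at least 70% across replicates, with every replicate also reaching that level; inconclusive = mean inhibition reaches 70% but some replicates fall short; inactive = mean inhibition below 70%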
Target sequence (P26447 whole entry, looked up): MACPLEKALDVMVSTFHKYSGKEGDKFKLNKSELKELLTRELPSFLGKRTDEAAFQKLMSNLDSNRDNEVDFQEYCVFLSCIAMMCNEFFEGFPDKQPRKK
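Material: S100A4 monomer protein / Buffer or medium: 50 mM HEPES pH 7.2, 10 mM CaCl2, 100 mM KCl / Times: 5 min incubation before reading / Benchmarks: neutral control DMSO, positive control TFP / Reagent: labelled myosin peptide probe, 5 nM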
SIRT5 block: SIRT5 desuccinylase inhibitors, primary screen, biochemical, fluorescence imaging, single point, set 5. Purified SirT5, succinyl-peptide AMC, trypsin-coupled fluorescence. inhibition, % at 15 µM. NAD-dependent protein deacylase sirtuin-5, mitochondrial (Homo sapiens), Q9NXA8. actives 1.1% (n = 330,000). AID 652115, 2013; in the data active = inhibition above about 15%; inconclusive = no clear call, values can overlap the other calls
Target sequence (Q9NXA8 whole entry, looked up): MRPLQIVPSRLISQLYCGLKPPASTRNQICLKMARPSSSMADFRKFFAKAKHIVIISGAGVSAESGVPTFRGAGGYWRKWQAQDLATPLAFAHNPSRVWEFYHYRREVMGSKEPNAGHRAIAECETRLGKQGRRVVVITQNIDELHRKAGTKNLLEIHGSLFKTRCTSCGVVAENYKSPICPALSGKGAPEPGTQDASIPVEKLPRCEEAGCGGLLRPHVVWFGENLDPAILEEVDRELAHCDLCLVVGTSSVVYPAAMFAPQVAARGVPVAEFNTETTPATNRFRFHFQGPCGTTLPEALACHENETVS
E-selectin induc: E-selectin induction in HUVECs, primary screen, imaging, HUVEC, immunofluorescence imaging, single point | normalized: neutral wells 0, TNF-alpha wells 100 | activation, % at 7.58 µM | actives 0.37% (n = 260,000) | AID 686992, 2013;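 active = mean E-selectin-positive cell signal at least 10% of the positive control, reached in at least 60% of replicates, without over 20% cell loss; inconclusive = no rule given, readout overlaps actives, possibly toxicity-flagged; inactive = the rest, including those meeting only one limit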
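System: HUVEC, human umbilical vein endothelial cells; quantity: 3,000 cells/well; buffer or medium: EGM-2 medium, gelatin-coated wells; dosing: single-point compound dose; detection: immunofluorescence imaging; evaluation: % PE-positive cells; benchmarks: TNF-alpha, DMSO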
MLL AF4-AF9 inh: inhibitors of AF4 peptide binding to AF9, primary screen, biochemical, AlphaScreen, biotin-AF4 peptide, FLAG-AF9, single point; inhibition, % at 10 µM; Protein AF-9 (Homo sapiens), P42568; actives 0.47% (n = 350,000);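 active = every replicate reaching a set inhibition limit, whatever the replicate mean, cut at about 25% in these data; inconclusive = mean inhibition reaches that limit but some replicates miss it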;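 note: 0% = plate neutral control median and 100% = total signal loss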
* hit, by the source's call; ? = inconclusive; . = not tested or not shown. Hits are enriched below; roughly 3.4% of the tested compounds scored in any of these assays.

SMILES | Ecoli rRNA inh | ERAP1 HTS inh | S100A4 MyoIIA | SIRT5 block | E-selectin induc | MLL AF4-AF9 inh
COc1ccc(C(=O)Nc2cccc3cccnc23)cc1OC | 1 | 3 | -1 | 20* | . | -1
O=C(C[C@H]1C[C@H]2c3cc(NS(=O)(=O)c4ccc(F)cc4)ccc3O[C@H]2[C@H](CO)O1)NCc1ccccn1 | 2 | . | . | . | . | .
Cc1ccc(O)c(CNc2cccc(C)n2)c1 | -1 | 2 | -1 | -2 | 0 | -5
O=C1CCN(c2ncccc2[N+](=O)[O-])CC1 | 11 | 0 | -2 | -2 | 0 | 0
C[C@H](CO)N1C[C@H](C)[C@@H](CN(C)C(=O)Cc2ccccc2)Oc2cc(C#CC3CCCC3)ccc2S1(=O)=O | -3 | 0 | 5 | 15* | -4 | 3
Cc1ccc(NC(=O)CN(C)C(=O)Cc2coc3cc(C)c(C)cc23)cc1 | -23* | -2 | -3 | -8 | . | 1
Cc1ccc(S(=O)(=O)/N=S(/c2ccccc2)C(C)C)cc1 (centres undefined) | 6 | 46* | -3 | 1 | 3 | -3
O=C(C[C@@H]1C[C@H]2c3cc(NC(=O)C4CCC4)ccc3O[C@H]2[C@H](CO)O1)NCc1ccc(-c2ccccc2)cc1 | 1 | 0 | -4 | 25* | -1 | 1
CC(C)c1ccc(/C=C2\SC(N3CCOCC3)=NC2=O)cc1 | -10 | . | -1 | 4 | 0 | 1
Cc1cc(C(=O)Nc2cccc3c2O[C@H](CN(C)Cc2ccc(Cl)c(Cl)c2)[C@@H](C)CN([C@H](C)CO)C3=O)n(C)n1 | -5 | 5 | -2 | 6 | 0 | 5
COC(=O)c1c(-c2ccc(SC)cc2)sc2ccc(OC)cc12 | -12 | 2 | -11 | 2 | 0 | 1
Cc1ccc(C(=O)NCCC(=O)N2CCC3(CC2)NCCc2[nH]cnc23)cc1C | 0 | -1 | -2 | 28* | 0 | 1
Cc1ccccc1-c1ccc([C@@H]2[C@H](CO)N3CCCCN(C(=O)Nc4ccc(F)cc4)C[C@@H]23)cc1 | -60 | 1 | 21 | 17* | -1 | 11
COc1ccc(C(=O)N(CCc2ccccc2)Cc2ccccc2)c(OC)n1 | -15 | -2 | -8 | 10 | 30* | -1
C[C@H](CO)N1C[C@H](C)[C@H](CN(C)Cc2ccc(-c3ccccc3)cc2)Oc2ccc(NS(=O)(=O)c3ccc(Cl)cc3)cc2C1=O | 0 | 5 | 1 | 9 | 0 | 0
c1ccc(N2CCCCC2)c(Nc2nc3ccccc3n3cnnc23)c1 | 13 | -1 | -2 | -5 | . | 2
COc1cccc(-c2cn(CC[C@@H]3CC[C@H](NC(=O)CC4CC4)[C@@H](CO)O3)nn2)c1 | -2 | 1 | 10 | 30* | 0 | 2
COc1ccc2c3c([nH]c2c1)[C@@H](CO)N(C(=O)c1cccnc1)CC31CN(C(=O)c2cccnc2)C1 | 3 | 1 | -9 | 3 | 0 | -1
CO[C@H]1CC[C@H]2CCN(C)C(=O)[C@@H](C)[C@@H](OC)CN(C)C(=O)c3cc(C#N)ccc3OC[C@@H]1O2 | 6 | 0 | 2 | 1 | 0 | 8
C[C@@H]1CN([C@@H](C)CO)S(=O)(=O)c2ccc(C3=CCCCC3)cc2O[C@@H]1CN(C)S(=O)(=O)c1ccc(F)cc1 | 0 | 0 | 8 | 22* | 0 | 0
O=C(Nc1cc(F)ccc1F)N1CCCCN2[C@H](CO)[C@H](c3ccc(-c4ccncc4)cc3)[C@@H]2C1 | -1 | -4 | 9 | -5 | 0 | -1
CN1CCN(CCC(=O)N/N=C/c2cc([N+](=O)[O-])ccc2OC(F)F)CC1 | 5 | 1 | 0 | 23* | 1 | -1
CNC[C@@H]1Oc2c(NC(=O)NC(C)C)cccc2C(=O)N(C)C[C@@H]1C | 2 | . | . | . | . | .
CCC(=O)N[C@@H]1CC[C@H](CC(=O)NCCN2CCCCC2)O[C@@H]1CO | 9 | 1 | -12 | -1 | 0 | -6
COc1ccc(S(=O)(=O)Nc2ccc3c(c2)C(=O)N([C@@H](C)CO)C[C@H](C)[C@@H](CN(C)C(=O)Nc2ccc(F)cc2)OCCCC[C@H](C)O3)cc1 | -1 | -2 | -7 | 16* | 0 | 1
SMILES | Ecoli rRNA inh | ERAP1 HTS inh | S100A4 MyoIIA | SIRT5 block | E-selectin induc | MLL AF4-AF9 inh
C[C@@H]1CN(C)C(=O)Cc2cc(N(C)C)ccc2O[C@H]1CN(C)S(C)(=O)=O | -1 | . | . | . | . | .
COc1ccc(CNS(=O)(=O)c2ccc3c(c2)C(C)(C)C(=O)N3C)cc1 | 9 | 3 | 2 | -2 | 127* | -2
Cc1noc(C)c1NC(=O)N(C)C[C@@H]1Oc2ccc(N(C)C)cc2CC(=O)N([C@@H](C)CO)C[C@@H]1C | -2 | -1 | 5 | 0 | 0 | -2
O=C(c1ccc(-c2ccccc2)c(F)c1)C1CCCN(CCCn2cccn2)C1 (centres undefined) | -22* | 2 | 15 | -1 | 5 | 12
COc1ccc2c3c(n(C)c2c1)[C@@H](CO)N(Cc1ccccc1F)CC31CN(CC2CC2)C1 | 3 | . | . | . | . | .
CCS(=O)(=O)N1CCC2(CC1)CN(S(=O)(=O)c1ccccc1)[C@H](CO)c1c2c2ccc(OC)cc2n1C | -5 | 0 | 8 | . | 0 | -1
Cc1ccccc1NC(=O)COC(=O)CCC(=O)c1cccs1 | 3 | -2 | -7 | 15* | 0 | 0
COc1ccc2c3c(n(C)c2c1)[C@@H](CO)N(Cc1ccccc1OC)CC31CN(CC2CC2)C1 | 5 | 0 | -2 | -1 | 0 | 9
Cc1ccc(C(=O)C2CCN(CC(=O)Nc3nc(C)cs3)CC2)cc1 | -22* | -4 | 2 | 19* | . | 7
O=C(N/N=C/c1cc(Br)cc(Br)c1O)c1ccncc1 | -34 | -2 | 2 | 3 | . | ?

Screening data deposited in PubChem by Broad Institute.
